Experiments:
Type in all cases: functional, cell-based
[1] = Cytotoxicity against human 518A2 cells assessed as cell survival after 96 hrs by sulforhodamine B assay; settings: 518A2, 96 h
How it was run: (§1)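 Cells in exponential growth were seeded at densities that avoided confluence and, after 24 h, exposed to serial compound dilutions (0-30 μM, DMSO ≤0.5% final) for 96 h. Cells were then fixed with 10% TCA at 4 °C, washed with water, and stained with 0.4% SRB for about 20 min. Excess dye was removed with 1% acetic acid, bound dye was taken up in 10 mM Tris base, and absorbance was read at 570 nm.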

A2780 = assay: Cytotoxicity against human A2780 cells assessed as cell survival after 96 hrs by sulforhodamine B assay; settings: A2780, 96 h; how it was run: as §1
HT-29 = assay: Cytotoxicity against human HT-29 cells assessed as cell survival after 96 hrs by sulforhodamine B assay; settings: HT-29, 96 h; how it was run: as §1
MCF7 = assay: Cytotoxicity against human MCF7 cells assessed as cell survival after 96 hrs by sulforhodamine B assay; settings: MCF7, 96 h; how it was run: as §1
A549 = assay: Cytotoxicity against human A549 cells assessed as cell survival after 96 hrs by sulforhodamine B assay; settings: A549, 96 h; how it was run: as §1
8505C = assay: Cytotoxicity against human 8505C cells assessed as cell survival after 96 hrs by sulforhodamine B assay; how it was run: as §1

Compound	EC50 [1] [µM]	EC50 (A2780) [µM]	EC50 (HT-29) [µM]	EC50 (MCF7) [µM]	EC50 (A549) [µM]	EC50 (8505C) [µM]
Cc1cccc(COC(=O)[C@]23CCC(C)(C)C[C@H]2C2=CC[C@@H]4[C@@]5(C)CC[C@H](O)[C@@](C)(CO)[C@@H]5CC[C@@]4(C)[C@]2(C)CC3)c1	10.9	13.7	14.4	13.5	13.5	9.7
CC1(C)CC[C@]2(C(=O)NCc3ccccc3)CC[C@]3(C)C(=CC[C@@H]4[C@@]5(C)CC[C@H](O)[C@@](C)(CO)[C@@H]5CC[C@]43C)[C@@H]2C1	13.7	11.4	15.1	14.6	15.7	13.5
CC1(C)CC[C@]2(C(=O)OCc3cccc(Cl)c3)CC[C@]3(C)C(=CC[C@@H]4[C@@]5(C)CC[C@H](O)[C@@](C)(CO)[C@@H]5CC[C@]43C)[C@@H]2C1	11.7	13.8	14.8	13	13	11.9
CC1(C)CC[C@]2(C(=O)OCc3ccc(F)cc3)CC[C@]3(C)C(=CC[C@@H]4[C@@]5(C)CC[C@H](O)[C@@](C)(CO)[C@@H]5CC[C@]43C)[C@@H]2C1	10.2	11.4	11.3	9.2	8.5	6.7
CC1(C)CC[C@]2(C(=O)OCc3ccc([N+](=O)[O-])cc3)CC[C@]3(C)C(=CC[C@@H]4[C@@]5(C)CC[C@H](O)[C@@](C)(CO)[C@@H]5CC[C@]43C)[C@@H]2C1	8.4	7.8	7.8	7.8	6.5	6.1
CC1(C)CC[C@]2(C(=O)OCc3cccc(Br)c3)CC[C@]3(C)C(=CC[C@@H]4[C@@]5(C)CC[C@H](O)[C@@](C)(CO)[C@@H]5CC[C@]43C)[C@@H]2C1	13.8	14.6	15.3	14.2	14.2	13.7
CC1(C)CC[C@]2(C(=O)OCc3c(F)c(F)c(F)c(F)c3F)CC[C@]3(C)C(=CC[C@@H]4[C@@]5(C)CC[C@H](O)[C@@](C)(CO)[C@@H]5CC[C@]43C)[C@@H]2C1	12.9	13.1	16.1	16.5	14.8	14.1
CC1(C)CC[C@]2(C(=O)OCc3ccc(F)cc3F)CC[C@]3(C)C(=CC[C@@H]4[C@@]5(C)CC[C@H](O)[C@@](C)(CO)[C@@H]5CC[C@]43C)[C@@H]2C1	9.5	12.9	13	11.5	11.4	8
CC1(C)CC[C@]2(C(=O)OCc3ccccc3[N+](=O)[O-])CC[C@]3(C)C(=CC[C@@H]4[C@@]5(C)CC[C@H](O)[C@@](C)(CO)[C@@H]5CC[C@]43C)[C@@H]2C1	10.3	12.9	12.8	10.2	10.9	8.8
CC1(C)CC[C@]2(C(=O)OCc3c(Cl)cccc3Cl)CC[C@]3(C)C(=CC[C@@H]4[C@@]5(C)CC[C@H](O)[C@@](C)(CO)[C@@H]5CC[C@]43C)[C@@H]2C1	9.2	14.4	13.3	12.7	12.9	9.4
CC1(C)CC[C@]2(C(=O)OCCCN3C(=O)c4ccccc4C3=O)CC[C@]3(C)C(=CC[C@@H]4[C@@]5(C)CC[C@H](O)[C@@](C)(CO)[C@@H]5CC[C@]43C)[C@@H]2C1	8.7	12.1	13.4	9	11.4	10.3
CC1(C)CC[C@]2(C(=O)OCc3ccccc3F)CC[C@]3(C)C(=CC[C@@H]4[C@@]5(C)CC[C@H](O)[C@@](C)(CO)[C@@H]5CC[C@]43C)[C@@H]2C1	10	13.4	13.2	12.5	13.2	11.2
COc1cc(COC(=O)[C@]23CCC(C)(C)C[C@H]2C2=CC[C@@H]4[C@@]5(C)CC[C@H](O)[C@@](C)(CO)[C@@H]5CC[C@@]4(C)[C@]2(C)CC3)cc(OC)c1	12.7	13.5	14	13.4	14	12.8
CC1(C)CC[C@]2(C(=O)OCCC3OCCCO3)CC[C@]3(C)C(=CC[C@@H]4[C@@]5(C)CC[C@H](O)[C@@](C)(CO)[C@@H]5CC[C@]43C)[C@@H]2C1	11.1	15	13.4	12.7	13.1	13.1
